Tests used:
Assay type in all cases: functional
SF-295 [1] = assay: Growth inhibition of human SF295 cells after 48 hrs by sulforhodamine B assay; details: SF-295, 48 h
MDA-MB-231 = assay: Growth inhibition of human MDA-MB-231 cells assessed as growth inhibition at 10 uM after 48 hrs by sulforhodamine B assay; details: MDA-MB-231, 48 h, read-out: GI
DU-145 [2] = assay: Growth inhibition of human DU145 cells assessed as cell growth at 10 '-7 M after 48 hrs by sulforhodamine B assay; details: DU-145, 48 h, read-out: Activity
CAKI-1 [3] = assay: Growth inhibition of human CAKI-1 cells assessed as cell growth at 10 '-5 M after 48 hrs by sulforhodamine B assay; details: CAKI-1, 48 h, read-out: Activity
Procedure, shortened: (§1)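 Percent growth at each of the five concentrations of the 48 h continuous-exposure NCI SRB screen. Drug stocks were in DMSO at 400× the top final concentration and diluted in medium with gentamicin. Growth was calculated as [(Ti-Tz)/(C-Tz)]×100 when Ti ≥ Tz, or [(Ti-Tz)/Tz]×100 when Ti < Tz. Tz plates were fixed at drug addition; untreated wells served as control. Absorbance was read at 515 nm.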

SN12C [4] = assay: Growth inhibition of human SN12C cells assessed as cell growth at 10 '-8 M after 48 hrs by sulforhodamine B assay; details: read-out: Activity
[5] = Growth inhibition of human Hs 578T cells assessed as cell growth at 10 '-5 M after 48 hrs by sulforhodamine B assay; details: read-out: Activity
UACC-62 = assay: Growth inhibition of human UACC62 cells assessed as cell growth at 10 '-7 M after 48 hrs by sulforhodamine B assay; details: UACC-62, 48 h, read-out: Activity
OVCAR-3 = assay: Growth inhibition of human OVCAR3 cells assessed as cell growth at 10 '-7 M after 48 hrs by sulforhodamine B assay; details: OVCAR-3, 48 h, read-out: Activity
SK-MEL-28 = assay: Growth inhibition of human SK-MEL-28 cells assessed as cell growth at 10 '-6 M after 48 hrs by sulforhodamine B assay; details: SK-MEL-28, 48 h, read-out: Activity
NCI-H522 = assay: Growth inhibition of human NCI-H522 cells after 48 hrs by sulforhodamine B assay; details: NCI-H522, 48 h
ACHN = assay: Growth inhibition of human ACHN cells assessed as cell growth at 10 '-4 M after 48 hrs by sulforhodamine B assay; details: read-out: Activity; procedure, shortened: as §1
[6] = Growth inhibition of human EKVX cells after 48 hrs by sulforhodamine B assay
Procedure, shortened: (§2)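 NCI 60-cell-line five-dose screen. Cells were plated at 5,000–40,000/well by doubling time and grown 24 h at 37 °C, 5% CO2. Time-zero plates were TCA-fixed. Drug from DMSO stock was tested at 0.01, 0.1, 1, 10 and 100 µM final for 48 h continuous exposure. Read-out was SRB at 515 nm. GI50 is the concentration giving 50% reduction in net protein increase versus untreated control.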

CAKI-1 [7] = assay: Growth inhibition of human CAKI-1 cells assessed as growth inhibition at 10 uM after 48 hrs by sulforhodamine B assay; details: CAKI-1, 48 h, read-out: GI
Procedure, shortened: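 Percent growth inhibition from the single 10^-5 M NCI-60 screen, reported as 100 minus growth percent. Growth percent was measured after 48 h drug exposure at 37 °C, 5% CO2, using TCA fixation, SRB staining and absorbance at 515 nm, against untreated controls and time-zero plates.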

K562 = assay: Growth inhibition of human K562 cells assessed as cell growth at 10 '-4 M after 48 hrs by sulforhodamine B assay; details: K562, 48 h, read-out: Activity
TK-10 = assay: Growth inhibition of human TK10 cells assessed as cell growth at 10 '-5 M after 48 hrs by sulforhodamine B assay; details: TK-10, 48 h, read-out: Activity
SF-539 = assay: Growth inhibition of human SF539 cells assessed as cell growth at 10 '-4 M after 48 hrs by sulforhodamine B assay; details: SF-539, 48 h, read-out: Activity
OVCAR-4 = assay: Growth inhibition of human OVCAR4 cells assessed as cell growth at 10 '-7 M after 48 hrs by sulforhodamine B assay; details: OVCAR-4, 48 h, read-out: Activity
OVCAR-5 [8] = assay: Growth inhibition of human OVCAR5 cells after 48 hrs by sulforhodamine B assay; details: OVCAR-5, 48 h
LOX IMVI = assay: Growth inhibition of human LOXIMVI cells assessed as cell growth at 10 '-5 M after 48 hrs by sulforhodamine B assay; details: read-out: Activity
HOP-92 = assay: Growth inhibition of human HOP92 cells assessed as cell growth at 10 '-8 M after 48 hrs by sulforhodamine B assay; details: HOP-92, 48 h, read-out: Activity
NCI-H460 = assay: Growth inhibition of human NCI-H460 cells after 48 hrs by sulforhodamine B assay; details: NCI-H460, 48 h
MDA-MB-468 = assay: Growth inhibition of human MDA-MB-468 cells assessed as cell growth at 10 '-6 M after 48 hrs by sulforhodamine B assay; details: MDA-MB-468, 48 h, read-out: Activity
A549 = assay: Growth inhibition of human A549 cells assessed as cell growth at 10 '-7 M after 48 hrs by sulforhodamine B assay; details: A549, 48 h, read-out: Activity; procedure, shortened: as §1
SN12C [9] = assay: Growth inhibition of human SN12C cells assessed as cell growth at 10 '-7 M after 48 hrs by sulforhodamine B assay; details: read-out: Activity
BT-549 = assay: Growth inhibition of human BT549 cells assessed as cell growth at 10 '-6 M after 48 hrs by sulforhodamine B assay; details: BT-549, 48 h, read-out: Activity; procedure, shortened: as §1
SF-295 [10] = assay: Growth inhibition of human SF295 cells assessed as cell growth at 10 '-5 M after 48 hrs by sulforhodamine B assay; details: SF-295, 48 h, read-out: Activity
SNB-75 = assay: Growth inhibition of human SNB75 cells after 48 hrs by sulforhodamine B assay; details: SNB-75, 48 h, read-out: LD50 (the source's name)
OVCAR-5 [11] = assay: Growth inhibition of human OVCAR5 cells assessed as growth inhibition at 10 uM after 48 hrs by sulforhodamine B assay; details: OVCAR-5, 48 h, read-out: GI
HT-29 = assay: Growth inhibition of human HT-29 cells after 48 hrs by sulforhodamine B assay; details: HT-29, 48 h; procedure, shortened: as §2
DU-145 [12] = assay: Growth inhibition of human DU145 cells assessed as growth inhibition at 10 uM after 48 hrs by sulforhodamine B assay; details: DU-145, 48 h, read-out: GI
[13] = read-out: LD50 (the source's name)

Cc1cc(=O)oc2cc(OCCn3c(C)nn(-c4ccc(Cl)cc4)c3=O)ccc12
GI50 (SF-295 [1]): 4730 nM | TGI (SF-295 [1]): > 1000 nM | CC50 (SF-295 [1]; [13]): > 1000 nM | inhibition of growth at 10 µM (MDA-MB-231): 52.5% | growth at 0.1 µM (DU-145 [2]): 108% | growth at 10 µM (CAKI-1 [3]): 54% | growth at 0.01 µM (SN12C [4]): 94% | growth at 10 µM [5]: 28% | growth at 0.1 µM (UACC-62): 90% | growth at 0.1 µM (OVCAR-3): 110% | growth at 1 µM (SK-MEL-28): 67% | GI50 (NCI-H522): 3850 nM | TGI (NCI-H522): 3820 nM | CC50 (NCI-H522; [13]): > 1000 nM | growth at 100 µM (ACHN): 25% | GI50 [6]: 1000 nM | TGI [6]: > 1000 nM | CC50 [6, 13]: > 1000 nM | inhibition of growth at 10 µM (CAKI-1 [7]): 80.5% | growth at 100 µM (K562): 12% | growth at 10 µM (TK-10): 58% | growth at 100 µM (SF-539): -12% | growth at 0.1 µM (OVCAR-4): 90% | GI50 (OVCAR-5 [8]): 2190 nM | TGI (OVCAR-5 [8]): > 1000 nM | CC50 (OVCAR-5 [8]; [13]): > 1000 nM | growth at 10 µM (LOX IMVI): 39% | growth at 0.01 µM (HOP-92): 87% | GI50 (NCI-H460): 2800 nM | TGI (NCI-H460): > 1000 nM | CC50 (NCI-H460; [13]): > 1000 nM | growth at 1 µM (MDA-MB-468): 77% | growth at 0.1 µM (A549): 98% | growth at 0.1 µM (SN12C [9]): 90% | growth at 1 µM (BT-549): 89% | growth at 10 µM (SF-295 [10]): 39% | CC50 (SNB-75): > 1000 nM | inhibition of growth at 10 µM (OVCAR-5 [11]): 61.2% | GI50 (HT-29): 3820 nM | TGI (HT-29): > 1000 nM | CC50 (HT-29; [13]): > 1000 nM | inhibition of growth at 10 µM (DU-145 [12]): 78.4%

From ChEMBL document CHEMBL2346664, “Synthesis, characterization and in vitro anticancer evaluation of novel 1,2,4-triazolin-3-one derivatives” (2013)
